# Measured values collected from several papers.
# Compare with care: the assays were run in different laboratories.
# Read-out: cell growth or viability
SMILES,cell line,test,setting,quantity,value
CCCCCCCCCCCCCCCCCCOc1ccc(CC(=O)OCC[N+]2(C)CCCC2)cc1,NCI-H226,SRB,10 µM,inhibition,7.36%
COc1ccc(Nc2ncnc3c2ncn3Cc2ccc(C(=O)NO)cc2)cc1,U-937,MTT,72 h,IC50,1230 nM
CCCCCCCCCCCCCCCCCCOc1ccccc1CC(=O)OCC[N+]1(C)CCCCC1,NCI-H226,SRB,10 µM,inhibition,71.9%
COc1ccc(Nc2ncnc3c2ncn3Cc2ccc(C(=O)Nc3ccccc3N)cc2)cc1,U-937,MTT,72 h,IC50,22800 nM
CC(C)(C)c1cnc(CSc2cnc(NC(=O)C3CCN(C(=O)CCCCCCCN4Cc5cc6c(cc5C4)C(=O)N(C4CCC(=O)NC4=O)C6=O)CC3)s2)o1 (stereo not shown),NCI-H226,MTT,,IC50,57 nM
CCCCCCCCCCCCCCCCCCOc1cccc(CC(=O)OCC[N+]2(C)CCCC2)c1,NCI-H226,SRB,10 µM,inhibition,14.6%
O=C(NO)c1ccc(Cn2cnc3c(Nc4ccc(F)c(Cl)c4)ncnc32)cc1,U-937,MTT,72 h,IC50,2940 nM
CN(C)CCNC(=O)c1ccc(-c2nc3ccc4[nH]ncc4c3c3c2CCCCC3)cc1,ML-2,,72 h,GI50,698 nM
CCCCCCCCCCCCCCCCCCOc1ccccc1CC(=O)OCCC[N+](C)(C)C,NCI-H226,SRB,10 µM,inhibition,22%
Nc1ccccc1NC(=O)c1ccc(Cn2cnc3c(Nc4ccc(Cl)cc4)ncnc32)cc1,U-937,MTT,72 h,IC50,920 nM
CN(C)CCNC(=O)c1ccc(-c2nc3ccc4[nH]ncc4c3c3c2CCCC3)cc1,ML-2,,72 h,GI50,152 nM
Cc1nc(Nc2ncc(C(=O)Nc3c(C)cccc3Cl)s2)cc(N2CC[C@H](O)C2)n1,SU-DHL-8,ATP luminescence,"10 µM, 72 h",inhibition,8%
Cc1n[nH]c2ccc3nc(-c4ccc(C(=O)NCCN(C)C)cc4F)c4c(c3c12)CCCCC4,U-937,,72 h,GI50,1640 nM
CCCCCCCCCCCCCCCCCCOc1ccc(CC(=O)OCC[N+](C)(C)C)cc1,NCI-H226,SRB,10 µM,inhibition,4.87%
CN1CCC(NC2CCc3[nH]c4c(C(N)=O)ccc(-c5ccccc5Cl)c4c3C2)CC1 (stereo not shown),U-937,,96 h,IC50,7.6 nM
COc1cccc2c1C(=O)c1c(O)c3c(c(O)c1C2=O)C[C@@](O)(C(=O)CO)C[C@@H]3O[C@H]1C[C@H](N)[C@H](O)[C@H](C)O1,HuCC-A1,MTT,,IC50,861 nM
COc1cccc2c1cc1c3c(cc4c(c32)OCO4)C(=O)N1C,HuCC-A1,MTT,75 h,IC50,26000 nM
CCCCCCCCCCCCCCCCCCOc1ccccc1CC(=O)OCC[N+]1(C)CCOCC1,NCI-H226,SRB,10 µM,inhibition,50.2%
Cc1n[nH]c2ccc3nc(-c4ccc(C(=O)NCCN(C)C)cc4F)c4c(c3c12)CCCC4,ML-2,,72 h,GI50,95 nM
COc1cccc2c1C(=O)c1c(O)c3c(c(O)c1C2=O)C[C@@](O)(C(=O)CO)C[C@@H]3O[C@H]1C[C@H](N)[C@H](O)[C@H](C)O1,HuCC-A1,MTT,75 h,IC50,840 nM
CN(C)CCNC(=O)c1ccc(-c2nc3ccc4[nH]ncc4c3c3c2CCCCC3)c(F)c1,U-937,,72 h,GI50,1160 nM
COc1cccc2c1C(=O)c1c(O)c3c(c(O)c1C2=O)C[C@@](O)(C(=O)CO)C[C@@H]3O[C@H]1C[C@H](N)[C@H](O)[C@H](C)O1,U-937,,96 h,IC50,22.2 nM
CN(C)CCNC(=O)c1ccc(-c2nc3ccc4[nH]ncc4c3c3c2CCCC3)c(F)c1,U-937,,72 h,GI50,2150 nM
CCCCCCCCCCCCCCCCCCOc1ccccc1CC(=O)OCC[N+](C)(C)C,NCI-H226,SRB,10 µM,inhibition,71.3%
Cc1n[nH]c2ccc3nc(-c4ccc(C(=O)NCCN(C)C)cc4)c4c(c3c12)CCCCC4,U-937,,72 h,GI50,5920 nM
CC1=CC(=O)c2ccccc2C1=O,HuCC-A1,MTT,,IC50,23000 nM
CCc1nc(C(N)=O)c(Nc2ccc(N3CCC(N4CCN(C)CC4)CC3)c(OC)c2)nc1NC1CCOCC1,ML-2,,72 h,GI50,902 nM
CCCCCCCCCCCCCCCCCCOc1cccc(CC(=O)OCCC[N+](C)(C)C)c1,NCI-H226,SRB,10 µM,inhibition,15%
